Source: publication PMC6176901 (ChemMedChem, 2018)

Tests used:
[1] = tested on: A549 (human lung adenocarcinoma); assay: Cytotoxic MTS assay, A549; type: cell-based; conditions: A549, 72 h, read-out: Cytotoxic activity IC50, A549
Method in brief: (§1)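 Human lines grown in DMEM/RPMI 1640 with 10% fetal calf serum; CEM-DNR and K562-TAX sublines selected in rising daunorubicin or paclitaxel. Seeded at 25000–35000 cells/mL in 384-well plates; DMSO solutions added at time zero; 72 h at 37 °C, 5% CO2. MTS added for 1–4 h; OD at 490 nm. Survival versus control wells; IC50 from dose-response curves. Technical duplicates, ≥3 biological replicates.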

[2] = tested on: CCRF-CEM (T-lymphoblastic leukemia); assay: Cytotoxic MTS assay, CCRF-CEM; type: cell-based; conditions: Homo sapiens, 72 h, read-out: Cytotoxic activity IC50, CCRF-CEM
Method in brief: as §1

[3] = tested on: CEM-DNR (T-lymphoblastic leukemia, daunorubicin resistant); assay: Cytotoxic MTS assay, CEM-DNR; type: cell-based; conditions: Homo sapiens, 72 h, read-out: Cytotoxic activity IC50, CEM-DNR
Method in brief: as §1

[4] = tested on: K562 (acute myeloid leukemia); assay: Cytotoxic MTS assay, K562; type: cell-based
Method in brief: as §1

[5] = tested on: K562-TAX (acute myeloid leukemia, overexpressing the P-glycoprotein); assay: Cytotoxic MTS assay, K562-TAX; type: cell-based; conditions: 72 h, read-out: Cytotoxic activity IC50, K562-TAX
Method in brief: as §1

[6] = tested on: U2OS (Human Bone Osteosarcoma Epithelial Cells); assay: Cytotoxic MTS assay, U2OS; type: cell-based; conditions: 72 h, read-out: Cytotoxic activity IC50, U2OS
Method in brief: as §1

[7] = Cytotoxic MTS assay, BJ; type: cell-based; conditions: human, BJ cells (non-malignant fibroblasts)
Method in brief: as §1

[8] = Cytotoxic MTS assay, MRC-5; type: cell-based; conditions: human, MRC-5 cells (non-malignant lung fibroblasts)
Method in brief: as §1

[9] = tested on: cancer and non-malignant cell lines; assay: Cytotoxic MTS assay, statements over several cell lines; type: cell-based; conditions: read-out: cytotoxicity, range over sensitive lines
Method in brief: as §1

[10] = molecular target: hERManI; conditions: read-out: Ki for hERManI (in AspMan column); cited from earlier work
[11] = cited from earlier work
[12] = molecular target: GMII (human Golgi α-mannosidase II); conditions: ref 9a, cited from earlier work
[13] = molecular target: LMan (human lysosomal α-mannosidase); conditions: read-out: LMan IC50 (in LManII column); ref 9a; cited from earlier work

Row | Compound | IC50 [1] | IC50 [2] | IC50 [3] | IC50 ([4]; Homo sapiens, K562, 72 h, read-out: Cytotoxic activity IC50, K562) | K562 inhibition, in words ([4]; non-resistant K562) | IC50 [5] | IC50 [6] | IC50 at 72 h [7] | IC50 at 72 h [8] | IC50 [9] | Ki [10] | pKa ligand, Water pH=7, calculated by Sladek et al. [11] | IC50 ([12]; read-out: GMII IC50 (in GMIIb column)) | IC50 [13] | Selectivity index, LMan/GMII [12]
1 | O[C@H]1[C@H]2[C@H](O)CCCN2C[C@H]1O [Compound 1, (1S,2R,8R,8aR)-trihydroxy-indolizidine] | > 200 µM | 113 ± 12 µM | 132 ± 20 µM | > 200 µM | did not inhibit | 137 ± 13 µM | > 200 µM | > 200 µM | > 200 µM | 110 to 140 µM | > 10000 µM | 7.8 | – | – | –
2 | OC[C@@H](O)[C@H]1NC[C@@H](O)[C@H]1O [Compound 24, 1,4-dideoxy-1,4-imino-D-mannitol] | – | – | – | – | – | – | – | – | – | – | – | 6.6 | 100 µM | 13 µM | –
3 | OC[C@@H](O)[C@@H]1[C@H](O)[C@H](O)CN1Cc1ccccc1 [Compound 25] | – | – | – | – | – | – | – | – | – | – | – | – | – | – | 2
